KLK7 zymogen act: activates the human kallikrein-7 zymogen | P49862 | purified proKLK7, EDANS-DABCYL substrate fluorescence; 100% is mature enzyme control, 0% vehicle | activation, % at 7 µM | 370,000 tested, 0.9% active | AID 652039;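 active means activation above the mean of all tested compounds plus 3 SD, computed per campaign excluding outliers beyond control limits, cut at about 13% in these data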
Target sequence (P49862 whole entry, looked up): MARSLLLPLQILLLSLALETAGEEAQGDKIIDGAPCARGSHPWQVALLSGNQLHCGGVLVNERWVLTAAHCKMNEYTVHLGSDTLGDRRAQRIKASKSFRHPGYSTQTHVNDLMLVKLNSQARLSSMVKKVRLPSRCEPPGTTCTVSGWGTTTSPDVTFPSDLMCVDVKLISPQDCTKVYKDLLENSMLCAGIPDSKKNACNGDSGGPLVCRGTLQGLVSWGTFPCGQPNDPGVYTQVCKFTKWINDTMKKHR
DDE Tn7 FP inh: DD(E)-Tn7 binding inhibition, primary FP screen; inhibition, % at 8.3 µM; FP displacement of FITC-Tn7 peptide from fibrin DD(E); 0% = median of compound wells per plate; AID 720508; 370,000 tested, 0.13% active;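 active means inhibition above the mean of compounds falling within the control limits plus 3 SD of them, cut at about 14% in these data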
Target sequence (P02675 whole entry, looked up): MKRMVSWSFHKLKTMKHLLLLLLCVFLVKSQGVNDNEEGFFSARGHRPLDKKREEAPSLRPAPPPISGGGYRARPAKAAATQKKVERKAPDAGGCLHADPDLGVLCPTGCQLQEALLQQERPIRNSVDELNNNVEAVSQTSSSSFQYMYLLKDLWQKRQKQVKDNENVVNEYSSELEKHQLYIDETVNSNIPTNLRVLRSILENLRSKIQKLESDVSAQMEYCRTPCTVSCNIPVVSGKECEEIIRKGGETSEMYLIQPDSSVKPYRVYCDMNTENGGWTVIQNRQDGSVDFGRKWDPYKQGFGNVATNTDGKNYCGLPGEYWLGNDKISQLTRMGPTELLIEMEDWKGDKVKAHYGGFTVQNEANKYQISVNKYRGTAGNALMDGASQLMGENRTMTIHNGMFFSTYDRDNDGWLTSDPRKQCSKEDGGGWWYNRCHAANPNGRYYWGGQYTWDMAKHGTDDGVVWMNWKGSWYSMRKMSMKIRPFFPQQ
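Assay system: Human clot-derived fibrin DD(E) complex | Buffer or medium: Tris/NaCl/CaCl2 buffer, pH 7.8 | Repeats: One replicate per compound | Benchmarks: Aha-Tn7 high control | Measure: % inhibition scaled between sample-field median and high-control FP | Schedule: 10 min plus 3 h, room temperature | Signal: Fluorescence polarization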
MT1-MMP act inh: inhibitors of human MT1-MMP activation; AID 651647; GFP/RFP ratio change, % at 20 µM; 360,000 tested, 0.061% active; P50281; HT1080 RFP-PRO-GFP cells, GFP/RFP ratio fluorescence, overnight; percent of plate control window, DMSO zero;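 active means GFP/RFP ratio change of at least 30% with cell ATP level not reduced by more than half and red fluorescence within 50% of control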
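Assay system: HT1080 RFP-PRO-GFP cells. Benchmarks: DMSO vehicle wells and RFP-L50D-GFP reporter cell wells. Times: overnight cell settling, then overnight compound exposure, 37 °C, 5% CO2. Compound: 20 µM single dose, 1% DMSO. Read-out basis: GFP/RFP fluorescence ratio.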
Neddylation inh: inhibitors of human cullin neddylation; 360,000 tested, 0.58% active; calls only at 25 µM; TR-FRET cullin neddylation, biochemical; in the data active means inhibition above about 36%
DDE Tn6 FP inh: inhibitors of Tn6 peptide binding to human fibrin DD(E); P02675; Fibrin DD(E) TRITC-Tn6 fluorescence polarization displacement; inhibition, % at 8.3 µM; 370,000 tested, 0.21% active; AID 720509;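 active means inhibition above a per-campaign cutoff: mean of compounds within control limits plus 3 SD, cut at about 15% in these data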
SKN-1 inh: inhibitors of C. elegans SKN-1; C. elegans VP596 Pgst-4::GFP/RFP ratio, acrylamide-induced, 24 h; inhibition, % at 21.8 µM; 360,000 tested, 0.49% active; AID 624304;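 active means interference check ratio from 0.5 to 1.5 plus GFP to RFP signal ratio inhibition reaching or exceeding a fixed threshold, cut at about 30% in these data, passing the limit was not always enough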
Tn7 DDE conf: DD(E)-Tn7 binding inhibition, FP confirmation; inhibition, % at 8.3 µM; shares compounds with DDE Tn7 FP inh; AID 720628; 460 tested, 5% active; FP displacement of TRITC-Tn7 peptide from DD(E); 0% set at plate's compound-well median;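 active means inhibition above the campaign cutoff, the mean of compounds within control limits plus 3 SD, cut at about 14% in these data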;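 further: displacers lower polarization since freed probe rises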
Tn7 DDE ctr: DD(E)-Tn7 binding inhibition, counter-screen; 460 tested, 3% active; inhibition, % at 8.3 µM; fibrin DD(E), TRITC-Tn7 probe displacement, fluorescence polarization; shares compounds with DDE Tn7 FP inh;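 active means inhibition above the cutoff, the mean of compounds lying between the control bounds plus 3 SD of those compounds, cut at about 17% in these data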
Each line names hits and unclear results; the compound was inactive in the other large screens (follow-up assays come after a bar, where shown). Rows were chosen to be rich in hits. Some 2.2% of all compounds tested hit in one or more screens of this group.

O=C(CCSc1ccccc1)NC(=O)COC(=O)C1CCCCC1	none (no result: MT1-MMP act inh)
Cc1noc(C)c1S(=O)(=O)Nc1ccc2c(c1)C(=O)N([C@@H](C)CO)C[C@H](C)[C@@H](CN(C)Cc1ccc(C(F)(F)F)cc1)OCCCC[C@H](C)O2	DDE Tn7 FP inh 14 | Tn7 DDE conf inactive | Tn7 DDE ctr inactive
CCN(CC)C(=O)N1CCN(C)CC1	DDE Tn7 FP inh 15 | Tn7 DDE conf inactive | Tn7 DDE ctr inactive
CCOC(=O)C1=C(C)Nc2nc(C)nn2C1c1cc(OC)ccc1OC (stereo not drawn)	none
Cc1ccc(OCCNC(=O)c2ccc3ccccc3n2)cc1	none
O=C(CSc1nnc(CNC(=O)c2ccco2)o1)Nc1cccc(Cl)c1	DDE Tn7 FP inh 16 | Tn7 DDE conf inactive | Tn7 DDE ctr inactive
Nc1nnc(CCCCCCCCCCc2nnc(N)s2)s1	none
CCCN1C(=O)c2cccc3c(N4CCCCC4)ccc(c23)C1=O	DDE Tn7 FP inh 16 | Tn7 DDE conf inactive | Tn7 DDE ctr inactive
CCCCNc1ccc2c3c(cccc13)C(=O)N(CCCC)C2=O	DDE Tn7 FP inh 47 | Tn7 DDE conf inactive | Tn7 DDE ctr 19
CC(=O)c1ccccc1NC(=O)CCCNC(=O)c1ccc(Cl)cc1	DDE Tn7 FP inh 15 | Tn7 DDE conf inactive | Tn7 DDE ctr inactive
Nc1nc(N2C(=O)C3CC=CCC3C2=O)nn1-c1ccccc1 (stereo not drawn)	DDE Tn7 FP inh 16 | Tn7 DDE conf inactive | Tn7 DDE ctr inactive
COC(=O)c1ccccc1NS(C)(=O)=O	none
CC1CCN(CC(O)COCCC23CC4CC(CC(C4)C2)C3)CC1 (stereo not drawn)	DDE Tn7 FP inh 15 | Tn7 DDE conf inactive | Tn7 DDE ctr inactive
Cc1ccccc1C(=O)NCC(C)NC(=O)c1ccccc1C (stereo not drawn)	DDE Tn7 FP inh 14 | Tn7 DDE conf inactive | Tn7 DDE ctr inactive
C/C(=N\N1CCN(Cc2ccc(Cl)cc2)CC1)c1ccc([N+](=O)[O-])cc1	DDE Tn7 FP inh 15 | Tn7 DDE conf inactive | Tn7 DDE ctr inactive
Fc1ccccc1-c1n[nH]c(=S)n1C1CC1	none
N#Cc1ccccc1Sc1ccccc1C(=O)N1CCOCC1	none
CC(C)c1nc(C#N)c(NN)o1	DDE Tn7 FP inh 14 | Tn7 DDE conf inactive | Tn7 DDE ctr inactive
CCOC(=O)C1CCN(C(=O)c2[nH]c3ccc(OC)cc3c2C)CC1	none
Cn1ncc2nc[nH]c(=O)c21	none
Cc1ccc(N=Cc2ccccc2O)cc1Cl	DDE Tn7 FP inh 15 | Tn7 DDE conf inactive | Tn7 DDE ctr inactive
CCC(c1nnnn1-c1ccc2c(c1)OCCO2)N1CCN(c2ccc(F)cc2)CC1 (stereo not drawn)	none (no result: KLK7 zymogen act, DDE Tn7 FP inh, DDE Tn6 FP inh)
CCOc1ccc(-c2csc(NC(=O)c3ccc(S(=O)(=O)N4CCc5ccccc5C4)cc3)n2)cc1	none
C=CCOc1ccc(/C=C/C(=O)OCC(=O)NCCCc2ccccc2)cc1	DDE Tn7 FP inh 14 | Tn7 DDE conf inactive | Tn7 DDE ctr inactive
O=C(Cn1nnc(-c2ccc(F)cc2)n1)Nc1ccc2c(c1)OCCO2	DDE Tn7 FP inh 15 | Tn7 DDE conf inactive | Tn7 DDE ctr inactive
CCCN(C(=O)CCc1ccc(OC)cc1)c1c(N)n(Cc2ccccc2)c(=O)[nH]c1=O	none
COc1ccccc1CN1C[C@@H]2C[C@@H](c3ccccc3C)N3CCC[C@@]23C1=O	DDE Tn7 FP inh 16 | Tn7 DDE conf inactive | Tn7 DDE ctr inactive
O=C(CCc1nnc(Cc2ccc(-c3ccccc3)cc2)o1)N1CCCC1	DDE Tn7 FP inh 16 | Tn7 DDE conf inactive | Tn7 DDE ctr inactive
Cc1c(O)nc2ccccn2c1=O	DDE Tn7 FP inh 14 | Tn7 DDE conf inactive | Tn7 DDE ctr inactive
CCOC(=O)c1ccc(N2C(=O)CC(Sc3nnc(C)s3)C2=O)cc1 (stereo not drawn)	none
CCCCOCCCNC(=S)Nc1ccc(S(=O)(=O)N2CCOCC2)cc1	none
CC(=O)Nc1ccc(NC(=O)CSc2nnc(-c3n[nH]c4c3CCC4)n2N)cc1	none (no result: MT1-MMP act inh, Neddylation inh, SKN-1 inh)
CCc1nn(CC(=O)NCCCN2CCN(C)CC2)c(=O)c2cc3sc(C)cc3n12	none
COC(=O)c1sc(S(=O)(=O)N2CCN(c3ccccc3)CC2)c(C(=O)OC)c1C	DDE Tn7 FP inh 14 | Tn7 DDE conf inactive | Tn7 DDE ctr inactive
Cc1ccc(N=C2NC(=O)/C(=C\c3cccs3)S2)cc1C	none
Fc1ccc(-c2nnn(Cc3ccccc3Cl)n2)cc1	none
COc1c(Cl)cc(C(=O)NCc2ccco2)cc1Cl	DDE Tn7 FP inh 14 | Tn7 DDE conf inactive | Tn7 DDE ctr inactive
Cc1ccc(S(=O)(=O)C(C#N)c2nc3ccccc3nc2N2CCCC2)cc1 (stereo not drawn)	DDE Tn7 FP inh 16 (not shown: Neddylation inh) | Tn7 DDE conf inactive | Tn7 DDE ctr inactive
NS(=O)(=O)c1ccc(NC(=O)CSc2nc3ccccc3c(=O)n2Cc2ccncc2)cc1	none
O=C(CCCOc1ccc(Cl)cc1)N1CCCCCC1	DDE Tn7 FP inh 14 | Tn7 DDE conf inactive | Tn7 DDE ctr inactive
CCOC(=O)C(C)(C)Oc1cccc2c1S(=O)(=O)c1ccccc1-2	DDE Tn7 FP inh 14 | Tn7 DDE conf inactive | Tn7 DDE ctr inactive
Cc1c(C)c2c(OCC(=O)NCC(C)C)cc3c(c2oc1=O)CCC(C)(C)O3	none (not shown: Neddylation inh)
CC1CCCCN1C(=O)COC(=O)Cc1c[nH]c2ccccc12 (stereo not drawn)	DDE Tn7 FP inh 15 | Tn7 DDE conf inactive | Tn7 DDE ctr inactive
CCOC(=O)C1CCCCN1C(=O)[C@@H]1CC=C[C@@H]2CCN(c3ccccc3)C(=O)[C@@H]21 (stereo partly drawn)	none (no result: KLK7 zymogen act, MT1-MMP act inh, Neddylation inh, SKN-1 inh)
COc1ccc2c(Cl)c(C(=O)N/N=C3\CCCC(=O)C3)sc2c1	DDE Tn7 FP inh 32 | Tn7 DDE conf inactive | Tn7 DDE ctr inactive
Cn1cccc1C(=O)OCC(=O)NCc1ccc2c(c1)OCO2	DDE Tn7 FP inh 21 | Tn7 DDE conf inactive | Tn7 DDE ctr inactive
O=[N+]([O-])c1cc([N+](=O)[O-])c(Oc2cncc(Cl)c2)cc1NN1CCCCC1	none
CCOP(=O)(c1ccccc1)C(O)c1ccc([N+](=O)[O-])cc1 (stereo not drawn)	DDE Tn7 FP inh 16 | Tn7 DDE conf inactive | Tn7 DDE ctr inactive
COc1ccc([C@@H]2C[C@@H](c3ccccc3)Oc3c(C)ccc(C(C)C)c32)cc1	DDE Tn7 FP inh 14 (no result: MT1-MMP act inh, Neddylation inh, SKN-1 inh) | Tn7 DDE conf inactive | Tn7 DDE ctr inactive
COC(=O)Nc1ccc(OC)c(OC)c1	none

Screening data deposited in PubChem BioAssay by several laboratories.
